# According to ChEMBL document CHEMBL1152806, “Discovery of a potent, selective, and orally efficacious pyrimidinooxazinyl bicyclooctaneacetic acid diacylglycerol acyltransferase-1 inhibitor” (J Med Chem, 2009):
# The source made the active and inactive calls. The calls are words filed in the database; no cut-off is given here.
# Legend:
# [1] = Metabolic stability in rat alamethicin-activated microsomes assessed as conversion to acyl glucuronide form after 1 hr; type: ADME, Microsome
# Hepatocyte [2] = experiment: Metabolic stability in rat hepatocytes assessed as conversion to acyl glucuronide form after 2 hrs; type: ADME, cell-based
# [3] = Plasma clearance in dog at 1 to 3 mg/kg; type: ADME, organism-based, Canis lupus familiaris; design: dose 1-3 mg/kg
# [4] = Bioavailability in marmosets at 1 to 3 mg/kg; type: ADME, organism-based; details: callitrichinae sp., in vivo
# HuTu80 = experiment: Inhibition of triacylglycerol synthesis in human HuTu 80 cells after 30 mins; type: functional, cell-based; details: HuTu80, 0.5 h
# Method in brief: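 Confluent HuTu 80 cells in serum-free medium, preincubated 30 min with compound (0.1% DMSO final). Then given 0.12 mM sodium oleate plus 1 µCi/mL 14C-oleate complexed to 0.03 mM BSA. Cells solubilized in SDS and lipids extracted; 14C in triacylglycerol measured by normal-phase HPLC with radio-flow detection. Lowry protein determined.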
# [5] = Half life in dog at 1 to 3 mg/kg, po; type: ADME, organism-based, Canis lupus familiaris; design: dose 1-3 mg/kg, route oral; details: in vivo
# Rattus norvegicus [6] = experiment: Reduction of plasma triacylglycerol excursion in 14 hrs fasted Han-Wistar rat at 1 mg/kg, po treated 2 hrs before bolus corn oil administration measured 1.5 hrs post corn oil challenge by oral lipid tolerance test relative to control; type: functional; design: scale not given: the % may be the effect or the level left
# Method in brief: (§1)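 Male Han-Wistar rats (~230 g) on chow diet were fasted 14 h and given compound by oral gavage, suspended in HPMC/Tween. A corn oil bolus (5 mL/kg) followed 2 h later. After 1.5 h, blood was drawn from the abdominal vena cava and plasma TAG measured colorimetrically (GPO-PAP). Result is % reduction versus vehicle-treated controls; n = 6.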
# CYP2C19 = CYP2C19 (Homo sapiens, UniProt P33261); experiment: Inhibition of CYP2C19 at 30 uM; type: ADME
# Chain of CYP2C19 (P33261 whole entry): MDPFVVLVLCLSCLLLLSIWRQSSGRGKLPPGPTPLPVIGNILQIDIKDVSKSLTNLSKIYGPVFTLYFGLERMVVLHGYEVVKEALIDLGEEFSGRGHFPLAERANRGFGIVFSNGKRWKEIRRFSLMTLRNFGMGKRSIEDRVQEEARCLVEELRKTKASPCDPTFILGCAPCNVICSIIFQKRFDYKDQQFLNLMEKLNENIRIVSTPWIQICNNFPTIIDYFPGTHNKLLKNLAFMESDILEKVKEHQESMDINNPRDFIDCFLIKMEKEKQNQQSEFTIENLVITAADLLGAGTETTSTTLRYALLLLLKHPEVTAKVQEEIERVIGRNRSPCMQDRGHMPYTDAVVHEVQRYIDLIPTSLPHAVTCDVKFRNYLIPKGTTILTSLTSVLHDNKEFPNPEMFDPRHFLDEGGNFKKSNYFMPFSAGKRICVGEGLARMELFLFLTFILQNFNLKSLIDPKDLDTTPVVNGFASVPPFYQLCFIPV
# Rattus norvegicus [7] = experiment: Reduction of adipose triacylglycerol synthesis in 14 hrs fasted Han-Wistar rat assessed as decrease in ratio of [3H]palmitic acid incorporation in to TAG and DAG at 3 mg/kg, po after 1.5 hrs relative to control; type: functional; design: scale not given: the % may be the effect or the level left
# Method in brief: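 Male Han-Wistar rats (~300 g) on chow diet were given compound by oral gavage, suspended in HPMC/Tween. At 1.5 h they were anaesthetised with inactin and a bolus of [3H]-palmitic acid was given via a jugular cannula. Epididymal fat was taken 20 min later, homogenised in duplicate with [14C]-oleic acid internal standard, and lipids separated by HPLC. Result is % reduction of the TAG/DAG label ratio versus vehicle; n = 10.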
# [8] = Metabolic stability in dog alamethicin-activated microsomes assessed as conversion to acyl glucuronide form after 1 hr; type: ADME, Canis lupus familiaris, Microsome
# Mus musculus = experiment: Inhibition of dietary-induced obesity in obese […] mouse model assessed as reduction in body weight at 20 mg/kg, po qd for 3 days relative to start weight; type: functional, organism-based; design: dose 20 mg/kg
# Method in brief: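 Female C57BL/6 mice fed high-calorie cafeteria diet for 15 weeks to about 29 g, randomized into groups of 12. Oral gavage (10 mL/kg) once daily for 3 days, 2 h before the dark phase. Body weight recorded daily before dosing and expressed as percent change from day 0, compared with vehicle-treated diet-matched controls.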
# [9] = Plasma clearance in rat at 1 to 3 mg/kg; type: ADME, organism-based; design: dose 1-3 mg/kg
# Hepatocyte [10] = experiment: Metabolic stability in human hepatocytes assessed as conversion to acyl glucuronide form after 2 hrs; type: ADME, cell-based
# [11] = Bioavailability in dog at 1 to 3 mg/kg; type: ADME, organism-based, Canis lupus familiaris; details: in vivo
# CYP3A4 = CYP3A4 (Homo sapiens, UniProt P08684); experiment: Inhibition of CYP3A4 at 30 uM; type: ADME
# Chain of CYP3A4 (P08684 whole entry): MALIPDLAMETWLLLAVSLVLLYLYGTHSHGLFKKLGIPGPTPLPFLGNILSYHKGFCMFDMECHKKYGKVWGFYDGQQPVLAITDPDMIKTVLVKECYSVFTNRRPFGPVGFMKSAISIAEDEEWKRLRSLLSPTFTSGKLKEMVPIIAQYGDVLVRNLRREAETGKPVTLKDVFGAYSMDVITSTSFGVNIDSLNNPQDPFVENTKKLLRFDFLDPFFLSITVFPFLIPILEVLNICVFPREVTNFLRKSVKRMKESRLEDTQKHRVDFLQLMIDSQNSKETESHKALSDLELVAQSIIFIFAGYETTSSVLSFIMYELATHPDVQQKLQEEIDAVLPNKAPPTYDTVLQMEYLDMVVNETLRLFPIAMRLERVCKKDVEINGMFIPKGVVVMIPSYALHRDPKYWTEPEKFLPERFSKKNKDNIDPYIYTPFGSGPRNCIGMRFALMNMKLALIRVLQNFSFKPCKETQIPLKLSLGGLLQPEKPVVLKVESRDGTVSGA
# Plasma = experiment: Fraction unbound in human plasma by LC-UVMS; type: ADME, cell-free
# Method in brief: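 Equilibrium dialysis in plasma of the relevant species at 37 °C; free and bound drug quantified by LC-UVMS; reported as % free.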
# Rattus norvegicus [12] = experiment: Reduction of plasma triacylglycerol excursion in 14 hrs fasted Han-Wistar rat at 0.3 mg/kg, po treated 2 hrs before bolus corn oil administration measured 1.5 hrs post corn oil challenge by oral lipid tolerance test relative to control; type: functional; design: scale not given: the % may be the effect or the level left; method in brief: as §1
# [13] = Half life in rat at 1 to 3 mg/kg, iv; type: ADME, organism-based; design: dose 1-3 mg/kg, route intravenous; details: in vivo
# [14] = Half life in marmosets at 1 to 3 mg/kg, iv; type: ADME, organism-based; design: dose 1-3 mg/kg, route intravenous; details: callitrichinae sp., in vivo
# [15] = Lipophilicity, log D of the compound; type: physicochemical; details: octanol/water
# [16] = Plasma clearance in marmosets at 1 to 3 mg/kg; type: ADME, organism-based; design: dose 1-3 mg/kg; details: callitrichinae sp.
# [17] = Half life in dog at 1 to 3 mg/kg, iv; type: ADME, organism-based, Canis lupus familiaris; design: dose 1-3 mg/kg, route intravenous; details: in vivo
# [18] = Bioavailability in rat at 1 to 3 mg/kg; type: ADME, organism-based; details: in vivo
smiles,measurement,setting,value
CC1(C)Oc2ncnc(N)c2N=C1c1ccc(C23CCC(CC(=O)O)(CC2)CC3)cc1,Stability,[1],9%
same,Stability,Hepatocyte [2],18%
same,clearance,[3],3.3 mL/min/kg
same,bioavailability,[4],61%
same,IC50,HuTu80,3 nM
same,half-life,[5],9.9 h
same,Activity,Rattus norvegicus [6],72%
same,inhibition at 30 µM,CYP2C19,< 25%
same,Activity,Rattus norvegicus [7],57%
same,Stability,[8],76%
same,Activity,Mus musculus,Active
same,clearance,[9],1.5 mL/min/kg
same,Stability,Hepatocyte [10],17%
same,bioavailability,[11],> 100%
same,inhibition at 30 µM,CYP3A4,< 25%
same,Fu,Plasma,1%
same,Activity,Rattus norvegicus [12],57%
same,half-life,[13],7 h
same,half-life,[14],13 h
same,logD,[15],1.9
same,clearance,[16],0.78 mL/min/kg
same,half-life,[17],8.6 h
same,bioavailability,[18],72%
